Legend:
[1] = preclinical model; cited from earlier work
[2] = test system: TS543 glioblastoma; test: Ex vivo NIRF imaging of sliced brains; assay type: in vivo, mouse; settings: TS543 model, brain slices 48 hours after probe injection, mean±SEM
In short: (§1)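 Test probe (1 nmol) injected via tail vein; controls were 1 nmol nonspecific RAD-peptide dye conjugate and a blocking mix (1 nmol probe plus 20 nmol unlabeled cRGD). Mice were killed at 48 h; whole brains were sliced coronally and imaged on Odyssey (800 nm channel, sensitivity 5, 21 μm resolution). Signal was background-subtracted and area-weighted, tumor vs corresponding normal brain; tumor confirmed by H&E.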

[3] = test system: U-87 MG glioblastoma; test: Ex vivo NIRF imaging of sliced brains; assay type: in vivo, mouse; settings: U-87 MG model, brain slices 48 hours after probe injection, mean±SEM
In short: as §1

[4] = test system: RCAS-PDGF glioblastoma; test: Ex vivo NIRF imaging of sliced brains; assay type: in vivo, mouse; settings: RCAS-PDGF model, brain slices 48 hours after probe injection, mean±SEM
In short: as §1

Compound: CC1(C)C(=CC=C2CCCC(C=CC3=[N+](CCCCCC(=O)[O-])c4ccc(S(=O)(=O)[O-])cc4C3(C)C)=C2Oc2ccc(S(=O)(=O)[O-])cc2)N(CCCCS(=O)(=O)[O-])c2ccc(S(=O)(=O)[O-])cc21.[Na+].[Na+].[Na+].[Na+] [IRDye 800CW]
- Toxicity [1]: good results

Compound: IRDye 800CW-conjugated cyclic Arg-Ala-Asp-D-Phe-Lys (head to tail) [IRDye 800CW-RAD, IRDye 800CW-conjugated cyclic Arg-Ala-Asp-D-Phe-Lys peptide]
- T/N ratio ex vivo (area-normalized fluorescence-800, tumor vs normal brain) [2]: 11.6±1.0
- T/N ratio ex vivo (area-normalized fluorescence-800, tumor vs normal brain) [3]: 10.5±1.0
- T/N ratio ex vivo (area-normalized fluorescence-800, tumor vs normal brain) [4]: 11.6±1.1
